Laboratory results: ChEMBL document CHEMBL1152689, “Synthesis, tautomerism, and antimicrobial, anti-HCV, anti-SSPE, antioxidant, and antitumor activities of arylazobenzosuberones” (Bioorg Med Chem, 2009)
Values after ≈ are worked out from the molar mass of the structure shown. Active and inactive are the calls of the source. The rule behind the calls is not given here.

How the values were obtained:
[1] = test system: Syncephalastrum racemosum; experiment: Antimicrobial activity against Syncephalastrum racemosum at 1.25 ug/mL by agar diffusion method; assay type: functional; conditions: read-out: IZ
[2] = molecular target: T1, DNA topoisomerase 1 (Homo sapiens) (UniProt P11387); experiment: Inhibition of topoisomerase 1 relative to etoposide
T1 sequence (whole entry): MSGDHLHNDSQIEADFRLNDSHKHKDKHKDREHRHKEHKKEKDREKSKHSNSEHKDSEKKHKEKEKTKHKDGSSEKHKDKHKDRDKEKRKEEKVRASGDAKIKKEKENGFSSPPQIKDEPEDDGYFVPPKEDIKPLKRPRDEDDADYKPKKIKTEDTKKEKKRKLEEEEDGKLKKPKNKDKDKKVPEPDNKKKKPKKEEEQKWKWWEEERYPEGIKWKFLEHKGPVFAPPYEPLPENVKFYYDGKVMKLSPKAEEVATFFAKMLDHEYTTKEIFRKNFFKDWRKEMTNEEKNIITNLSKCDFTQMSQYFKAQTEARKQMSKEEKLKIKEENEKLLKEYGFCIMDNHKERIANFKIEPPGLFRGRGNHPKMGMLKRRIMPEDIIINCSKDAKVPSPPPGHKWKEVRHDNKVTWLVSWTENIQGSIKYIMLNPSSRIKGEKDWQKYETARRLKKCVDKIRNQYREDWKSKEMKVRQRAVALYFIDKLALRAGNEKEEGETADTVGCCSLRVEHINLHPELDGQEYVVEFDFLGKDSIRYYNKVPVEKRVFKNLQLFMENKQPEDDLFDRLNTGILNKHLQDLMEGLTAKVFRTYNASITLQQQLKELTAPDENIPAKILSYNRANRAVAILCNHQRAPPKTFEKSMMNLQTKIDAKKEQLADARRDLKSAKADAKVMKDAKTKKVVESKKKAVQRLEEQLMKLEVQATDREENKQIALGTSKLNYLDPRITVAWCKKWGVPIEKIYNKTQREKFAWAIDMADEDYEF

Escherichia coli [3] = experiment: Antimicrobial activity against Escherichia coli at 5 ug/mL by agar diffusion method; assay type: functional; conditions: read-out: IZ
Escherichia coli [4] = experiment: Antimicrobial activity against Escherichia coli at 2.5 ug/mL by agar diffusion method; assay type: functional; conditions: read-out: IZ
Pseudomonas aeruginosa [5] = experiment: Antimicrobial activity against Pseudomonas aeruginosa at 1.25 ug/mL by agar diffusion method; assay type: functional; conditions: read-out: IZ
Penicillium italicum [6] = experiment: Antimicrobial activity against Penicillium italicum by agar diffusion method; assay type: functional
How it was run: (§1)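 Agar diffusion on plates against bacteria and fungi. MIC taken as the lowest concentration giving no visible growth on the plate.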

Penicillium italicum [7] = experiment: Antimicrobial activity against Penicillium italicum at 1.25 ug/mL by agar diffusion method; assay type: functional; conditions: read-out: IZ
[8] = Antioxidant activity assessed as inhibition of peroxynitrite-mediated 3-nitrotyrosine formation by HPLC; assay type: functional
How it was run: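 Tyrosine and peroxynitrite, each 100 µM, reacted with compound at 0–300 µM in 100 mM phosphate buffer pH 7.4 at 37 °C for 15 min. Peroxynitrite made from acidified H2O2 plus KNO2, quenched with NaOH, and kept on ice no longer than 30 min before use.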

[9] = test system: Syncephalastrum racemosum; experiment: Antimicrobial activity against Syncephalastrum racemosum by agar diffusion method; assay type: functional; how it was run: as §1
Penicillium italicum [10] = experiment: Antimicrobial activity against Penicillium italicum at 2.5 ug/mL by agar diffusion method; assay type: functional; conditions: read-out: IZ
[11] = molecular target: DNA topoisomerase 2-alpha (Mus musculus) (UniProt Q01320); experiment: Inhibition of topoisomerase 2 from mouse P388 cells assessed as relaxation of pBR322 DNA by agarose gel electrophoresis relative to etoposide; assay type: cell-based
How it was run: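 Topoisomerase II purified from P388 cells. One unit relaxes 0.125 µg supercoiled pBR322 DNA, incubated with or without inhibitor at 30 °C for 1 h in 50 mM Tris-HCl pH 8.0, 100 mM KCl, 10 mM MgCl2, 0.5 mM DTT, 1 mM ATP and 30 µg/ml BSA. Products run on 0.7% agarose in TBE, stained with ethidium bromide and imaged under UV.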

MC-38 = experiment: Antitumor activity against mouse Colon 38 cells implanted in iv dosed C57BL/6 mouse administered as single dose; assay type: functional, organism-based
How it was run: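 Female C57BL/6 mice, 6 weeks old, given about 30 mg Colon 38 tumor tissue s.c. in the flank. Randomized into groups of n = 5 when tumors reached about 300 mm3 (day 1). Compound in 5% glucose given as a single iv tail-vein dose on day 1; controls received 5% glucose. Tumor volume = (length × width²)/2 and body weight tracked.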

Bacillus subtilis [12] = experiment: Antimicrobial activity against Bacillus subtilis by agar diffusion method; assay type: functional; how it was run: as §1
Candida albicans [13] = experiment: Antimicrobial activity against Candida albicans by agar diffusion method; assay type: functional; how it was run: as §1
Staphylococcus aureus [14] = experiment: Antimicrobial activity against Staphylococcus aureus at 5 ug/mL by agar diffusion method; assay type: functional; conditions: read-out: IZ
Measles morbillivirus = experiment: Antiviral activity against Measles virus infected in intracranially dosed hamster assessed as inhibition of subacute sclerosing panencephalitis; assay type: functional
How it was run: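 Hamsters under ether anesthesia injected intracranially, into the subarachnoid space at 2 mm depth, at 5, 10 and 20 mg/kg/day for 10 days. Four animals per group sacrificed on days 1–20. Brains homogenized in PBS and centrifuged, supernatant deproteinized with ethanol, then MIC in brain tissue determined by HPLC and bioassay.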

Bacillus subtilis [15] = experiment: Antimicrobial activity against Bacillus subtilis at 5 ug/mL by agar diffusion method; assay type: functional; conditions: read-out: IZ
Aspergillus fumigatus [16] = experiment: Antimicrobial activity against Aspergillus fumigatus at 2.5 ug/mL by agar diffusion method; assay type: functional; conditions: read-out: IZ
Candida albicans [17] = experiment: Antimicrobial activity against Candida albicans at 2.5 ug/mL by agar diffusion method; assay type: functional; conditions: read-out: IZ
Escherichia coli [18] = experiment: Antimicrobial activity against Escherichia coli at 1.25 ug/mL by agar diffusion method; assay type: functional; conditions: read-out: IZ
[19] = test system: Syncephalastrum racemosum; experiment: Antimicrobial activity against Syncephalastrum racemosum at 5 ug/mL by agar diffusion method; assay type: functional; conditions: read-out: IZ
Penicillium italicum [20] = experiment: Antimicrobial activity against Penicillium italicum at 5 ug/mL by agar diffusion method; assay type: functional; conditions: read-out: IZ
[21] = test system: Radical scavenging activity; experiment: Antioxidant activity assessed as DPPH free radical scavenging activity by measuring reduction in DPPH absorbance by ELISA relative to untreated control; assay type: functional; set-up: concentration or dose not given beside the values
How it was run: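 Test compounds dissolved in DMSO, ascorbic acid standard in water, both serially diluted. 10 µl sample added to 90 µl of 100 µM DPPH in methanol and kept in the dark at 37 °C for 30 min. Absorbance read at 515 nm. Blank is DMSO plus DPPH. % reduction = (A_B − A_A)/A_B × 100. Run in triplicate.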

[22] = test system: Syncephalastrum racemosum; experiment: Antimicrobial activity against Syncephalastrum racemosum at 2.5 ug/mL by agar diffusion method; assay type: functional; conditions: read-out: IZ
Staphylococcus aureus [23] = experiment: Antimicrobial activity against Staphylococcus aureus at 1.25 ug/mL by agar diffusion method; assay type: functional; conditions: read-out: IZ
Pseudomonas aeruginosa [24] = experiment: Antimicrobial activity against Pseudomonas aeruginosa at 5 ug/mL by agar diffusion method; assay type: functional; conditions: read-out: IZ
Aspergillus fumigatus [25] = experiment: Antimicrobial activity against Aspergillus fumigatus at 5 ug/mL by agar diffusion method; assay type: functional; conditions: read-out: IZ
Candida albicans [26] = experiment: Antimicrobial activity against Candida albicans at 1.25 ug/mL by agar diffusion method; assay type: functional; conditions: read-out: IZ
Pseudomonas aeruginosa [27] = experiment: Antimicrobial activity against Pseudomonas aeruginosa at 2.5 ug/mL by agar diffusion method; assay type: functional; conditions: read-out: IZ
Staphylococcus aureus [28] = experiment: Antimicrobial activity against Staphylococcus aureus by agar diffusion method; assay type: functional; how it was run: as §1
Bacillus subtilis [29] = experiment: Antimicrobial activity against Bacillus subtilis at 1.25 ug/mL by agar diffusion method; assay type: functional; conditions: read-out: IZ
Staphylococcus aureus [30] = experiment: Antimicrobial activity against Staphylococcus aureus at 2.5 ug/mL by agar diffusion method; assay type: functional; conditions: read-out: IZ
Aspergillus fumigatus [31] = experiment: Antimicrobial activity against Aspergillus fumigatus at 1.25 ug/mL by agar diffusion method; assay type: functional; conditions: read-out: IZ
Aspergillus fumigatus [32] = experiment: Antimicrobial activity against Aspergillus fumigatus by agar diffusion method; assay type: functional; how it was run: as §1
Hepatitis C virus = experiment: Antiviral activity against HCV by cell based replicon assay; assay type: functional, Hepacivirus hominis
How it was run: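 HCV replicon cells plated at 1×10^4 per well. Next day incubated at 37 °C with serially diluted compound in DMEM with 2% FBS and 0.5% DMSO. HCV RNA copy number measured by quantitative RT-PCR on total cellular RNA. Each point is the average of five replicates. Cytotoxicity measured by MTS in parallel.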

Candida albicans [33] = experiment: Antimicrobial activity against Candida albicans at 5 ug/mL by agar diffusion method; assay type: functional; conditions: read-out: IZ
Bacillus subtilis [34] = experiment: Antimicrobial activity against Bacillus subtilis at 2.5 ug/mL by agar diffusion method; assay type: functional; conditions: read-out: IZ

Sequence of DNA topoisomerase 2-alpha (Mus musculus) (Q01320 whole entry): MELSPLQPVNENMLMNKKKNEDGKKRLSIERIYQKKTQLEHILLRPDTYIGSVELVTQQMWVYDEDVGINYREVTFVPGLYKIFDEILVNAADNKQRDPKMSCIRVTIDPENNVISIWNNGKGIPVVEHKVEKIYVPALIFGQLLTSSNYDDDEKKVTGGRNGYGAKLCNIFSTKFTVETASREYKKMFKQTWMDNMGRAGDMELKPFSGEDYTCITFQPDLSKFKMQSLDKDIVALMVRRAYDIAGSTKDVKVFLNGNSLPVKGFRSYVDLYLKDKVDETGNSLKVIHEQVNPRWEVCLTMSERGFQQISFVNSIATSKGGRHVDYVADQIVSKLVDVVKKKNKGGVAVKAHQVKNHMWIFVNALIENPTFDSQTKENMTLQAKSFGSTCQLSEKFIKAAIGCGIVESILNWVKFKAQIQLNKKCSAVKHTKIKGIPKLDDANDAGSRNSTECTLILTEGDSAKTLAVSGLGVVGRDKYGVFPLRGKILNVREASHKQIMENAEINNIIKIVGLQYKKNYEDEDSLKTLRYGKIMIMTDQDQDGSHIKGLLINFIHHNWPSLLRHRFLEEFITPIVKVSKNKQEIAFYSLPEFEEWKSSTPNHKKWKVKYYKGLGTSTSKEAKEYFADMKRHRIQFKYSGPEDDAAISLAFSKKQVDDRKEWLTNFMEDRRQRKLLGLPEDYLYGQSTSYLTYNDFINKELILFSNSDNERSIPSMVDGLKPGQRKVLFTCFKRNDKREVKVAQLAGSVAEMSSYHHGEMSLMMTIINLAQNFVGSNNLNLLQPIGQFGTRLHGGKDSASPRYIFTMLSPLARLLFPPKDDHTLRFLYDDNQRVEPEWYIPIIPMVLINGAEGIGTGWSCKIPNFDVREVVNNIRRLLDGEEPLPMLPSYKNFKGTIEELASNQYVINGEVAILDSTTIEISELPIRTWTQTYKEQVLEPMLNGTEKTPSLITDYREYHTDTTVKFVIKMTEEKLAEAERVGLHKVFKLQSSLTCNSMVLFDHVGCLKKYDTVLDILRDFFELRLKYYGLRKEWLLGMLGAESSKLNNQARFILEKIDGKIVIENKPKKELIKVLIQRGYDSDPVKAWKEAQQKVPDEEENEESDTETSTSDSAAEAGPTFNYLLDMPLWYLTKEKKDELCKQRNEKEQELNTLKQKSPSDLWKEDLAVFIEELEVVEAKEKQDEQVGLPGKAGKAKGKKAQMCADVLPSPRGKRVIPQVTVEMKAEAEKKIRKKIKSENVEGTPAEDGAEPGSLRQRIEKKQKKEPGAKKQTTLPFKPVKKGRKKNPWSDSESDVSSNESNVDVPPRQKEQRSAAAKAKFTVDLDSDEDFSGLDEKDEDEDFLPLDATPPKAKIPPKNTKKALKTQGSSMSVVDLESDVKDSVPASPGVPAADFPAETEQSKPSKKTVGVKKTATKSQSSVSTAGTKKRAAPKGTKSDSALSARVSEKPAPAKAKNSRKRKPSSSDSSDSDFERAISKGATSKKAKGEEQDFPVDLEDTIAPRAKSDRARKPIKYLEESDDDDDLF

CC(=O)c1ccc(N/N=C2\CCCc3ccccc3C2=O)cc1
zone of inhibition at 1.25 µg/mL [1]: 6 mm
Ratio [2]: 4.3
zone of inhibition at 5 µg/mL (Escherichia coli [3]): 12 mm
zone of inhibition at 2.5 µg/mL (Escherichia coli [4]): 0 mm
zone of inhibition at 1.25 µg/mL (Pseudomonas aeruginosa [5]): 0 mm
MIC (Penicillium italicum [6]): 1.25 µg/mL (≈ 4.08 µM)
zone of inhibition at 1.25 µg/mL (Penicillium italicum [7]): 4 mm
IC50 [8]: 56.1 µM
MIC [9]: 0.313 µg/mL (≈ 1.02 µM)
zone of inhibition at 2.5 µg/mL (Penicillium italicum [10]): 6 mm
Ratio [11]: 4.33
Activity (MC-38): Active
MIC (Bacillus subtilis [12]): 0.313 µg/mL (≈ 1.02 µM)
MIC (Candida albicans [13]): 1.25 µg/mL (≈ 4.08 µM)
zone of inhibition at 5 µg/mL (Staphylococcus aureus [14]): 15 mm
MIC (Measles morbillivirus): 6.12 µg/mL (≈ 20 µM)
zone of inhibition at 5 µg/mL (Bacillus subtilis [15]): 16 mm
zone of inhibition at 2.5 µg/mL (Aspergillus fumigatus [16]): 11 mm
zone of inhibition at 2.5 µg/mL (Candida albicans [17]): 7 mm
zone of inhibition at 1.25 µg/mL (Escherichia coli [18]): 0 mm
zone of inhibition at 5 µg/mL [19]: 16 mm
zone of inhibition at 5 µg/mL (Penicillium italicum [20]): 17 mm
Activity [21]: 81%
zone of inhibition at 2.5 µg/mL [22]: 9 mm
zone of inhibition at 1.25 µg/mL (Staphylococcus aureus [23]): 5 mm
zone of inhibition at 5 µg/mL (Pseudomonas aeruginosa [24]): 0 mm
zone of inhibition at 5 µg/mL (Aspergillus fumigatus [25]): 20 mm
zone of inhibition at 1.25 µg/mL (Candida albicans [26]): 3 mm
zone of inhibition at 2.5 µg/mL (Pseudomonas aeruginosa [27]): 0 mm
MIC (Staphylococcus aureus [28]): 0.625 µg/mL (≈ 2.04 µM)
zone of inhibition at 1.25 µg/mL (Bacillus subtilis [29]): 7 mm
zone of inhibition at 2.5 µg/mL (Staphylococcus aureus [30]): 8 mm
zone of inhibition at 1.25 µg/mL (Aspergillus fumigatus [31]): 6 mm
MIC (Aspergillus fumigatus [32]): 0.625 µg/mL (≈ 2.04 µM)
MIC (Hepatitis C virus): 1.09 µg/mL (≈ 3.56 µM)
zone of inhibition at 5 µg/mL (Candida albicans [33]): 10 mm
zone of inhibition at 2.5 µg/mL (Bacillus subtilis [34]): 10 mm
